Series [1] in a line: Intrinsic clearance in Sprague-Dawley rat liver microsomes at 1 uM preincubated for 5 mins followed by NADPH addition and measured after 45 mins by LC/MS/MS analysis. Format: ADME, microsome. The note with it: read-out: CLH. In general terms: Microsomes from liver hold many membrane-bound enzymes, among them those of drug oxidation.
Series [2] in a line: Drug uptake in BALB/c mouse liver at 25 mg/kg, po via gavage measured after 4 hrs post dose by […]. Format: ADME, organism-based. The note with it: read-out: Drug uptake. Put shortly: (§1)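 BALB/c mice get a single oral gavage dose of 25 mg/kg; tissues are collected 4 h post-dose. About 100 mg tissue is diluted 5-fold in PBS and homogenized. Homogenate is extracted as for plasma (ketoconazole internal standard, acetonitrile extraction) and quantified by HPLC-UV at 291 nm, 0.1 μM detection limit, n=2.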

Series [3] in a line: Drug uptake in BALB/c mouse blood at 25 mg/kg, po via gavage measured after 4 hrs post dose by […]. The class given is ADME, organism-based. The note with it: read-out: Drug uptake. Put shortly: as §1
The nature of series [4]: Drug uptake in BALB/c mouse heart at 25 mg/kg, po via gavage measured after 4 hrs post dose by […]. Format: ADME, organism-based. The note with it: read-out: Drug uptake. Put shortly: as §1
Series [5] can be described thus: Plasma concentration in BALB/c mouse assessed as time until the compound becomes undetectable at 25 mg/kg, po via gavage […]. Format: ADME, organism-based. The note with it: in vivo. A digest of the protocol:
(§2)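 Single oral gavage dose of 25 mg/kg in BALB/c mice; blood sampled at 1, 2, 4, 6, 10, 16, 24 h. Plasma is diluted in PBS with ketoconazole internal standard, extracted with 80% acetonitrile, dried and redissolved. Analysed by reversed-phase HPLC with UV at 291/250 nm, 0.1 μM detection limit. Lifetime is time until undetectable.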

Series [6] can be described thus: Hepatic clearance in Sprague-Dawley rat liver microsomes at 1 uM preincubated for 5 mins followed by NADPH addition and measured after 45 mins by LC/MS/MS analysis. Format: ADME, microsome. A digest of the protocol: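 Pooled liver microsomes at 0.5 mg/mL: human (mixed gender), male Sprague-Dawley rat, or male CD-1 mouse, with test compound at 1 μM, triplicate. In vitro t1/2 is scaled to CLint (45 mg microsomes/g liver; 45 g liver/kg scaling factor). CLhep uses well-stirred model with hepatic blood flow 21 (human), 70 (rat), 90 (mouse) mL/min/kg.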

Series [7] can be described thus: Hepatic clearance in human liver microsomes at 1 uM preincubated for 5 mins followed by NADPH addition and measured after 45 mins by LC/MS/MS analysis. The class given is ADME, microsome.
Series [8] can be described thus: Half life in CD1 mouse liver microsomes at 1 uM preincubated for 5 mins followed by NADPH addition and measured by LC/MS/MS analysis. The class given is ADME, microsome. The note with it: mouse, microsomes, 1 µM.
A short description of series [9]: Drug uptake in BALB/c mouse brain at 25 mg/kg, po via gavage measured after 4 hrs post dose by […]. The class given is ADME, organism-based. The note with it: read-out: Drug uptake. A digest of the protocol: as §1
A short description of series [10]: Lipophilicity, log P of the compound. Format: physicochemical. The note with it: octanol/water.
Series [11] in a line: Drug uptake in BALB/c mouse lungs at 25 mg/kg, po via gavage measured after 4 hrs post dose by […]. The class given is ADME, organism-based, Lung. The note with it: read-out: Drug uptake. A digest of the protocol:
as §1

The nature of series [12]: Half life in Sprague-Dawley rat liver microsomes at 1 uM preincubated for 5 mins followed by NADPH addition and measured by LC/MS/MS analysis. Format: ADME, microsome. The note with it: microsomes, 1 µM.
A short description of series [13]: Drug uptake in BALB/c mouse spleen at 25 mg/kg, po via gavage measured after 4 hrs post dose by […]. The note with it: read-out: Drug uptake. The class given is ADME, organism-based. Put shortly: as §1
Series [14] can be described thus: Intrinsic clearance in CD1 mouse liver microsomes at 1 uM preincubated for 5 mins followed by NADPH addition and measured after 45 mins by LC/MS/MS analysis. The class given is ADME, microsome. The note with it: read-out: CLH.
A short description of series [15]: Half life in human liver microsomes at 1 uM preincubated for 5 mins followed by NADPH addition and measured by LC/MS/MS analysis. Format: ADME, microsome. The note with it: microsomes, 1 µM.
Series [16] is described as follows: Hepatic clearance in CD1 mouse liver microsomes at 1 uM preincubated for 5 mins followed by NADPH addition and measured after 45 mins by LC/MS/MS analysis. The class given is ADME, microsome.
Series [17] in a line: Cmax in BALB/c mouse at 25 mg/kg, po via gavage measured after 2 hrs post dose by […]. The class given is ADME, organism-based. Also noted: dose 25 mg/kg, route oral. The note with it: in vivo. Put shortly: as §2
A short description of series [18]: Intrinsic clearance in human liver microsomes at 1 uM preincubated for 5 mins followed by NADPH addition and measured after 45 mins by LC/MS/MS analysis. The class given is ADME, microsome. The note with it: read-out: CLH.
Series [19] can be described thus: Maximum plasma concentration in BALB/c mouse at 25 mg/kg, po via gavage by […]. The class given is ADME, organism-based. Also noted: dose 25 mg/kg, route oral. Put shortly: as §2
A short description of series [20]: Drug uptake in BALB/c mouse spleen at 25 mg/kg, po via gavage measured after 2 hrs post dose by LC-MS analysis. The class given is ADME, organism-based. The note with it: in vivo.
Series [21] in a line: Drug uptake in BALB/c mouse brain at 25 mg/kg, po via gavage measured after 4 hrs post dose by LC-MS analysis. The note with it: in vivo.
Series [22] in a line: Drug uptake in BALB/c mouse liver at 25 mg/kg, po via gavage measured after 2 hrs post dose by LC-MS analysis. The class given is ADME, organism-based. The note with it: in vivo.
In series [23] the target is Putative lanosterol 14-alpha-demethylase (Leishmania infantum) (UniProt A2TEF2). Kind of series: Inhibition of Leishmania infantum CYP51 expressed in Escherichia coli using [3-3H]-obtusifoliol as substrate after 60 mins by LC-MS analysis. A digest of the protocol: (§3)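 Reconstituted reaction: 1 μM purified CYP51, 2 μM T. brucei NADPH-P450 reductase, 100 μM dilauroylphosphatidylcholine, isocitrate dehydrogenase/isocitrate regeneration, 50 mM K phosphate pH 7.2, 10% glycerol. [3-3H]sterol substrate at 50 μM final (eburicol for T. cruzi; obtusifoliol for T. brucei and L. infantum) with inhibitor at 1.1 μM final. Preincubate 60 s at 37 °C, start with 100 μM NADPH, run 60 min, EtOAc extraction. Gives % inhibition of 14α-demethylation, triplicate, mean ± SD.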
Putative lanosterol 14-alpha-demethylase (Leishmania infantum), sequence (A2TEF2 1-480): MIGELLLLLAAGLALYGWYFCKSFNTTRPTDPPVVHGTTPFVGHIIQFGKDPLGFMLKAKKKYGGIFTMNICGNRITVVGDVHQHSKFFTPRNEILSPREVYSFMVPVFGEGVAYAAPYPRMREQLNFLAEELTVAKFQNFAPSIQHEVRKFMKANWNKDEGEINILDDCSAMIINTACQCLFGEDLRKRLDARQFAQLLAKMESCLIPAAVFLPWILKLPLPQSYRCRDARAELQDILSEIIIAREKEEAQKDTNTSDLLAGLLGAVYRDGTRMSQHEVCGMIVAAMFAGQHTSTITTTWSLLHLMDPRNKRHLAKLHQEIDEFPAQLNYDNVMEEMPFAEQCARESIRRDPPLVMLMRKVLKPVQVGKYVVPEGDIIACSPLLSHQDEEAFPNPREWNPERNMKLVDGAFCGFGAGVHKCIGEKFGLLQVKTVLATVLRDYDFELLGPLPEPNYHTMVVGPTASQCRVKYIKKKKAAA

For series [24], the target named is Sterol 14-alpha demethylase (Trypanosoma cruzi (strain CL Brener)) (UniProt Q7Z1V1). Kind of series: Inhibition of Trypanosoma cruzi Y CYP51 expressed in Escherichia coli using [3-3H]-eburicol as substrate after 60 mins by LC-MS analysis. A digest of the protocol:
as §3

Series [25] addresses Lanosterol 14-alpha-demethylase (Trypanosoma brucei brucei (strain 927/4 GUTat10.1)) (UniProt Q385E8). The series is described as follows: Inhibition of Trypanosoma brucei […] CYP51 expressed in Escherichia coli using [3-3H]-obtusifoliol as substrate after 60 mins by LC-MS analysis. Put shortly: as §3
Series [26] is described as follows: Drug uptake in BALB/c mouse blood at 25 mg/kg, po via gavage measured after 2 hrs post dose by LC-MS analysis. Format: ADME, organism-based. The note with it: in vivo.
Series [27] can be described thus: Drug uptake in BALB/c mouse intestine at 25 mg/kg, po via gavage measured after 2 hrs post dose by LC-MS analysis. Format: ADME, organism-based. The note with it: read-out: Drug uptake.
Series [28] in a line: Drug uptake in BALB/c mouse lungs at 25 mg/kg, po via gavage measured after 2 hrs post dose by LC-MS analysis. Format: ADME, organism-based, Lung. The note with it: in vivo.
The nature of series [29]: Drug uptake in BALB/c mouse heart at 25 mg/kg, po via gavage measured after 2 hrs post dose by LC-MS analysis. The note with it: in vivo. Format: ADME, organism-based.

Calls of active or inactive are those of the source. No cut-off for these calls is given here.

This is an account of results in ChEMBL document CHEMBL4257584, “Sterol 14α-Demethylase Structure-Based Optimization of Drug Candidates for Human Infections with the Protozoan Trypanosomatidae” (J Med Chem, 2018).

Sterol 14-alpha demethylase (Trypanosoma cruzi (strain CL Brener)), sequence (Q7Z1V1 whole entry, looked up): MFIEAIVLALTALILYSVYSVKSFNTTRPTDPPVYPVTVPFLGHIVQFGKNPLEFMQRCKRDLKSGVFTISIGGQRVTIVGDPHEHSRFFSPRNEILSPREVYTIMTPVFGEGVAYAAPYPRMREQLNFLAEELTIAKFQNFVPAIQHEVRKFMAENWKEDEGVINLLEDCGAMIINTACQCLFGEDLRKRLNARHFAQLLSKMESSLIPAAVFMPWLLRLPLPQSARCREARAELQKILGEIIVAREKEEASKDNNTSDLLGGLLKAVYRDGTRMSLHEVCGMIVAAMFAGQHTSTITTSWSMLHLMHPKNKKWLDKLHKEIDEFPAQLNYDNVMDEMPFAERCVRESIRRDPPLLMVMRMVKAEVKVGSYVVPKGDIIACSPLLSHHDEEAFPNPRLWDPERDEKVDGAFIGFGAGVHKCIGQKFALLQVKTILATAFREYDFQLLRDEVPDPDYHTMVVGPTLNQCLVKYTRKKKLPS
Lanosterol 14-alpha-demethylase (Trypanosoma brucei brucei (strain 927/4 GUTat10.1)), sequence (Q385E8 1-481): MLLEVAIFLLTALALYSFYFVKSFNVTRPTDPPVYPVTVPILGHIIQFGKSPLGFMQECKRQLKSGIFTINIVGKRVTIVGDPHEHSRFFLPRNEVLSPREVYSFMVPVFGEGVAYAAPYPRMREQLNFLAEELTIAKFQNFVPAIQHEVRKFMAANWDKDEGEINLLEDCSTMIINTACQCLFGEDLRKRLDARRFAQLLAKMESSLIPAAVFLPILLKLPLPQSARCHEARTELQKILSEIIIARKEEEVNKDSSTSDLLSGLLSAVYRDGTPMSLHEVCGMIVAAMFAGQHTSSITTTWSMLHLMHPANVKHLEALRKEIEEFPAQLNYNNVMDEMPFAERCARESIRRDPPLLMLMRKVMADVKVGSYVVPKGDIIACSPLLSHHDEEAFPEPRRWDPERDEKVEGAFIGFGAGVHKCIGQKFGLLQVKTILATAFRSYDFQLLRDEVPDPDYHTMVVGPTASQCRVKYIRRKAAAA

Consider `O=C(N[C@@H](Cn1ccnc1)c1ccc(-c2ccccc2)cc1Cl)c1ccc(-c2nnc(-c3ccccc3)o2)cc1`, for which the CLint scaled at 1 µM in series [1] is 142 mL/min/kg; in series [14], 34.2 mL/min/kg; in [18] it was 20.9 mL/min/kg. The concentration at 4 h in series [2] is 21 µM; in series [3], 9 µM; in [4], 5 µM; in series [9], 0.1 µM; in series [11] it was 8 µM; in [13] it was 5 µM. Also, the Time in [5] is below 10 h. Further, the figures for the CLhep predicted at 1 µM in [6], in [7] and in [16] were 46.9 mL/min/kg, 10.5 mL/min/kg and 24.8 mL/min/kg, respectively. Also, the t1/2 in series [8] was found to be 160 min; in series [12] it was 20 min; in series [15], 60 min. The logP (commonly the decadic logarithm of the partition coefficient of the neutral form, usually between octanol and water) in series [10] worked out at 5.68. Further, the Cmax in series [17] and in series [19] was 28 µM throughout.
Turning to `CS(=O)(=O)c1ccc(-c2ccc([C@H](Cn3ccnc3)NC(=O)c3ccc(-c4nnc(-c5ccccc5)o4)cc3)c(Cl)c2)cc1`, the Drug uptake result in series [20], in series [21], in series [22], in series [26], in series [28] and in [29] was “Not Active” throughout. Also, the inhibition result in [23], in [24] and in [25] was “inactive” throughout. Also, the values for the CLint scaled at 1 µM in series [1], in series [14] and in series [18] were 58.1 mL/min/kg, 127 mL/min/kg and 11.6 mL/min/kg, respectively. In addition, the concentration at 4 h in series [2], in [3], in [4], in series [9], in series [11] and in [13] was below 0.1 µM each time. Further, the CLhep predicted at 1 µM in series [6] is 31.7 mL/min/kg; in series [7] it was 7.46 mL/min/kg; in series [16], 52.6 mL/min/kg. Further, the t1/2 is recorded as 43 min in [8], 48 min in [12] and 108 min in series [15]. In series [27], the concentration at 2 h was determined as 130 µM. The molecule further had a lipophilicity (logP) in series [10] of 4.39. Further, in [19], the Cmax (usually the highest concentration seen after dosing) is below 0.1 µM.
